Most compounds without a hit are left out; they make up all but 3.8% or so of the library.
B2AR ag: agonists of human beta-2 adrenergic receptor inducing internalization; P07550; Am2.2-beta2AR cells, FAP receptor internalization, flow cytometry; response, % (no concentration beside the values); actives 0.43% (n = 340,000);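 active means response above a set limit, near 3 SD of response in nonfluorescent compounds, cut at about 42% in these data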
Target sequence (P07550 whole entry, looked up): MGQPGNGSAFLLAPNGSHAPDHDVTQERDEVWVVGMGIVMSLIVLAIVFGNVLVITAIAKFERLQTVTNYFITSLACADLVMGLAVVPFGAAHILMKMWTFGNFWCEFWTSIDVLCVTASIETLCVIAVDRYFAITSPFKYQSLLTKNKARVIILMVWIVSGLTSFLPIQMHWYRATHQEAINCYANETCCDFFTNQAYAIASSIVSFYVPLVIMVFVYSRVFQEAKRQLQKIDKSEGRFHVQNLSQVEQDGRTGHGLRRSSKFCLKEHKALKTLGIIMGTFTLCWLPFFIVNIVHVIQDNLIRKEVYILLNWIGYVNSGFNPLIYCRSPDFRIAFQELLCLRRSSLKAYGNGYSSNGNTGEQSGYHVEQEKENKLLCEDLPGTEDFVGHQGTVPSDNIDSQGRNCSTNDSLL
T cell modulator: T cell immune modulation candidate | 2C CD8+ T cell-vesicle binding, flow cytometry; active compounds read low | response (vesicle binding), % at 7 µM | actives 0.068% (n = 330,000);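 active means response, share of CD8 T cells binding vesicles, and their 90th percentile fluorescence all below set limits, cut at about 80% in these data, passing the limit was not always enough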;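 further: values below 100% mean blocked vesicle binding to the CD8+ T cells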
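Material: murine 2C transgenic CD8+ T lymphocytes / Also added: QL9-peptide-loaded Drosophila micro-vesicles bearing Ld, ICAM-1 and B7-1 / Schedule: binding step 1.5 h, 37 °C, antibody labelling 20 min, ice / Signal: flow cytometry, PE anti-B7-1 (FL2) versus Alexa647 anti-CD8 (FL8), PFA-fixed / Evaluation: percent CD8+ FL2 mean versus row control / Benchmarks: naked versus QL9-loaded vesicles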
MPTP block: blocks calcium-induced mitochondrial swelling | isolated mouse mitochondria, Ca2+ swelling absorbance, 30 min | inhibition, % at 10 µM | actives 1.4% (n = 360,000);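 active means inhibition of 50% or more, scaled per plate between neutral and stimulator controls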;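 further: 0% = DMSO wells given calcium and 100% = 1 mM EGTA wells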
V-ATPase pHluor: yeast V-ATPase proton transport regulation by pHLuorin; S. cerevisiae, pHLuorin cytosolic pH fluorescence; response, % at 10 µM; actives 0.37% (n = 350,000); in the data active means response mostly above about 7.3%, no sharp cut-off; inactive means mostly below about 5.4%; further: actives read high
Exocytosis inh: lytic granule exocytosis inhibition. AID 651702. inhibition, % at 10 µM. actives 0.66% (n = 360,000). TALL-104 LAMP-1 surface exposure, flow cytometry; cells stimulated with thapsigargin and PMA;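 active means inhibition above about 55%, limit read from the data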
rCAG binder: molecules binding r(CAG) RNA repeats; r(CAG) RNA repeat, TO-PRO-1 dye displacement fluorescence; actives 1.3% (n = 370,000); inhibition, % at 3 µM; AID 651821;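 active means inhibition above the plate cutoff, the mean of all test compounds on that plate plus 3 SD, cut at about 35% in these data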;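 further: 0% = DMSO alone and 100% = 100 µM mitoxantrone as full dye displacement; higher means more dye released from RNA so lower well fluorescence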
rCAG bind conf: r(CAG) RNA repeat binding, confirmation; shares compounds with rCAG binder; TO-PRO-1 dye displacement fluorescence; inhibition, % at 3 µM; actives 70% (n = 4,300);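 active means inhibition above a per-plate cutoff, the mean inhibition of sample wells plus 3 SD, cut at about 35% in these data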;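 further: loss of TO-PRO-1 fluorescence as compound displaces dye from 1x1 AA loop RNA; 0% = DMSO only wells and 100% = 100 µM mitoxantrone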
dCAG dye counter: disrupts DNA CAG TO-PRO-1 complex, flagging rCAG hits; inhibition, % at 3 µM; AID 652068; actives 94% (n = 4,300); d(CAG) DNA oligo TO-PRO-1 dye displacement, fluorescence; shares compounds with rCAG binder;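 active means inhibition above its plate's cutoff, the mean test-well inhibition plus 3 SD, cut at about 4.8% in these data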;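 further: 0% = DNA dye mix with DMSO and 100% = 100 µM mitoxantrone; hits displace the dye from DNA and so lower well fluorescence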
Numbers without * were called inactive.

`Cc1cc(Cl)ccc1OCC(=O)Nc1cccc(S(=O)(=O)N2CCCC2)c1` gave B2AR ag 3.1, T cell modulator 161.3, MPTP block 5.4, V-ATPase pHluor -4.1, Exocytosis inh 3.9 and rCAG binder 9.3.
For CCCOc1ccc(/C=N/NC(=S)Nc2ccccc2[N+](=O)[O-])c(O)c1 the results were T cell modulator 384.4, rCAG binder 48.8*, rCAG bind conf 45.5* and dCAG dye counter 19.7*.
For O=[N+]([O-])c1cc(Cl)ccc1N1CCCC1 the results were B2AR ag -0.1, T cell modulator 223.9, MPTP block 2.1, V-ATPase pHluor -1.8, Exocytosis inh 0.7 and rCAG binder -3.7.
For CC(C)(C)c1nnc(NS(=O)(=O)c2cc(Cl)ccc2Cl)s1 the results were B2AR ag -8.3, T cell modulator 164.4, MPTP block 0.0, V-ATPase pHluor -0.1, Exocytosis inh 2.2 and rCAG binder 28.4.
`CC(c1c[nH]c2ccccc12)c1cn(C)c2ccccc12` (stereo not drawn) gave rCAG binder 4.7.
`CC(=O)Nc1ccc(S(=O)(=O)N(Cc2cccnc2)Cc2cc3ccc(C)cc3[nH]c2=O)cc1` gave B2AR ag 8.2, T cell modulator 610.8, MPTP block 0.1, V-ATPase pHluor -3.3, Exocytosis inh 0.1 and rCAG binder 1.0.
`CC(C)(C)C(=O)Nc1ccc(C(=O)Nc2cc(NC(=O)c3ccc(NC(=O)C(C)(C)C)cc3)cc(C(=O)O)c2)cc1` gave B2AR ag 5.1, T cell modulator 321.5, MPTP block -0.3, V-ATPase pHluor 0.3, Exocytosis inh 7.1, rCAG binder 43.7*, rCAG bind conf 67.1* and dCAG dye counter 30.3*.
Screening O=C(Cc1nnc(NC(=O)Nc2ccccc2)s1)Nc1ccccc1 returned B2AR ag -10.2, T cell modulator 242.7, MPTP block 4.2, V-ATPase pHluor -1.4, Exocytosis inh -1.2 and rCAG binder 22.0.
CC(C)(C)N(NC(=O)Nc1cccc(F)c1)C(=O)c1ccccc1Cl was read as rCAG binder 3.5.
For N#C/C(=C\c1cc(Cl)ccc1O)C(=O)NC1CCCCC1 the results were B2AR ag 10.7, T cell modulator 175.9, MPTP block 0.4, V-ATPase pHluor -2.3 and Exocytosis inh 2.1.
`COc1ccc2nc(-c3ccco3)c(-c3ccco3)nc2c1` gave B2AR ag 10.6, T cell modulator 311.4, MPTP block 3.8, V-ATPase pHluor -3.5, Exocytosis inh 6.2, rCAG binder 58.6*, rCAG bind conf 32.5 and dCAG dye counter 12.9*.
`COc1ccc(-c2csc(NC(=S)NC(=O)/C=C/c3ccco3)n2)cc1OC` gave B2AR ag -2.7, T cell modulator 634.7, MPTP block -2.3, V-ATPase pHluor 1.2, Exocytosis inh -2.2 and rCAG binder 22.1.
Screening COc1ccc(CNS(=O)(=O)/C=C/c2ccccc2CNC(=O)OC(C)(C)C)cc1 returned rCAG binder -2.1.
For O=C(NC(=S)Nc1ccc(S(=O)(=O)Nc2nccs2)cc1)c1ccc(F)c(F)c1 the results were B2AR ag -4.7, T cell modulator 125.2, MPTP block -2.4, V-ATPase pHluor 2.4, Exocytosis inh 13.2, rCAG binder 62.5*, rCAG bind conf 40.1* and dCAG dye counter 12.3*.
`CCCCN1C(=O)N2Cc3ccc(C)cc3C2CS1(=O)=O` (stereo not drawn) gave rCAG binder 3.0.
CCCCc1ccc(CC(=O)Nc2cc(S(=O)(=O)N3CCOCC3)ccc2O)cc1 was read as B2AR ag -4.2, T cell modulator 201.1, MPTP block 24.9, V-ATPase pHluor 1.6, Exocytosis inh 3.1, rCAG binder 47.7*, rCAG bind conf 51.3* and dCAG dye counter 16.1*.
O=C(CCCSc1ccccc1)Nc1nc(-c2ccco2)c(-c2ccco2)s1 was read as B2AR ag 4.1, T cell modulator 269.2, MPTP block 7.6, V-ATPase pHluor -0.2, Exocytosis inh 41.7, rCAG binder 73.7*, rCAG bind conf 21.8 and dCAG dye counter 14.3*.
